Blank lines part the entries; values can stand above or below the compound they belong to. Active and inactive are the calls of the source. The calls are words filed in the database; no cut-off is given here.
Assays:
HGC-27 = assay type: functional, Homo sapiens
SGC-7901 [1] = assay type: functional, Homo sapiens
MGC-803 = assay type: functional, Homo sapiens
Mus musculus [2] = assay: Toxicity in human Bel7404 cells xenografted BALB/C mouse assessed as body weight loss at 50 mg/kg, po qd for 4 weeks; details: in vivo, 672 h
BEL-7404 = assay: Antitumor activity against human BEL-7404 cells xenografted in BALB/C mouse assessed as tumor growth inhibition at 50 mg/kg, po qd for 4 weeks; details: BEL-7404, po, 672 h, read-out: TGI
Mus musculus [3] = assay: Toxicity in human Bel7404 cells xenografted BALB/C mouse assessed as body weight loss at 100 mg/kg, po administered every other day for 4 weeks; details: in vivo, 672 h
SMMC-7721 [4] = assay: Induction of apoptosis in human SMMC-7721 cells assessed as late apoptotic cell level at 5 uM incubated for 48 hrs by FITC/Annexin V staining based flow cytometry (reference value: 6.08%)
SMMC-7721 [5] = assay: Induction of apoptosis in human SMMC-7721 cells assessed as early apoptotic cell level at 5 uM incubated for 48 hrs by FITC/Annexin V staining based flow cytometry (reference value: 2.61%)
[6] = Oral bioavailability in BALB/C mouse at 10 mg/kg by LC-MS/MS method; assay type: ADME, organism-based; details: BALB/C, in vivo
Summary of the method: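 Bioavailability from single-dose iv (2 mg/kg, 5% DMSO/40% PEG400/55% saline) and oral gavage (10 mg/kg, 0.445% microcrystalline cellulose microsuspension) studies in BALB/C nude mice (N = 16 per arm); plasma at eight (po) or nine (iv) time points, LC-MS/MS, noncompartmental analysis.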

[7] = Clearance in BALB/C mouse at 10 mg/kg, po or 2 mg/kg, iv by LC-MS/MS method; assay type: ADME, organism-based; details: in vivo
Summary of the method: (§1)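 Female-unspecified BALB/C nude mice (15−20 g, N = 16 per arm); iv bolus 2 mg/kg in 5% DMSO/40% PEG400/55% saline and/or oral gavage 10 mg/kg as 0.445% microcrystalline cellulose microsuspension. Blood sampled at nine (iv) or eight (po) time points into sodium heparin tubes; plasma by LC-MS/MS; noncompartmental analysis.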

[8] = Half life in BALB/C mouse at 10 mg/kg, po or 2 mg/kg, iv by LC-MS/MS method; assay type: ADME, organism-based; details: BALB/C, in vivo
Summary of the method: as §1

[9] = Cmax in BALB/C mouse at 10 mg/kg, po or 2 mg/kg, iv by LC-MS/MS method; assay type: ADME, organism-based; details: BALB/C, in vivo
Summary of the method: as §1

[10] = Tmax in BALB/C mouse at 10 mg/kg, po or 2 mg/kg, iv by LC-MS/MS method; assay type: ADME, organism-based; details: BALB/C, in vivo
Summary of the method: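 Single-dose PK: iv bolus 2 mg/kg in 5% DMSO/40% PEG400/55% saline and/or oral gavage 10 mg/kg as 0.445% microcrystalline cellulose microsuspension; BALB/C nude mice (15−20 g, N = 16 per arm) or male Sprague−Dawley rats (250 ± 20 g, N = 3). Blood at eight (po) or nine (iv) time points into sodium heparin, plasma by LC-MS/MS, noncompartmental analysis.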

[11] = target: Histone deacetylase (Homo sapiens) (UniProt Q13547+O15379+Q9UBN7+Q92769+Q9UQL6+Q8WUI4+Q9BY41+Q96DB2+P56524+Q9UKV0+Q969S8); assay: Inhibition of Class 1 histone deacetylase in human HeLa cells assessed as induction in p21 protein expression at 3 uM incubated for 16 hrs by luciferase reporter gene assay relative to HDAC inhibitor entinostat; assay type: cell-based; set-up: scale not given: the % may be the effect or the level left
Homo sapiens = assay: Antitumor activity against treatment non-responding human hepatocellular carcinoma patient tumor xenografted in BALB/C mouse assessed as tumor growth inhibition at 100 mg/kg, po administered every other day for 4 weeks; assay type: functional, organism-based; set-up: dose 100 mg/kg
Summary of the method: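 Tumor fragments (3×3×3 mm3) from HCC patients implanted subcutaneously in right flank of female BALB/c nu/nu mice (6−7 weeks). At about 200 (150−250) mm3, randomized (n = 10 per arm); Q2D PO 100 mpk in 15% Kleptose pH 4.5 tartaric buffer, about four weeks; caliper tumor volume three times weekly.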

Mus musculus [12] = assay: Up-regulation of SDC2 gene expression in human hepatocellular carcinoma patient tumor xenografted in BALB/C mouse at 100 mg/kg, po administered every other day for 4 weeks by […]; assay type: functional, organism-based; set-up: dose 100 mg/kg
Summary of the method: (§2)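 Patient HCC tumor fragments (3 × 3 × 3 mm3) implanted subcutaneously in female BALB/c nu/nu mice; at ~200 (150−250) mm3 dosed orally Q2D 100 mpk in 15% Kleptose pH 4.5 tartaric buffer for about four weeks. Tumor RNA (TRIzol, DNase I) run on 22-gene qRT-PCR array, normalized to GAPDH/β-glucuronidase by ΔCt, fold change versus day 0.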

Mus musculus [13] = assay: Up-regulation of CDKN1A gene expression in human hepatocellular carcinoma patient tumor xenografted in BALB/C mouse at 100 mg/kg, po administered every other day for 4 weeks by […]; assay type: functional, organism-based; set-up: dose 100 mg/kg
Summary of the method: as §2

Mus musculus [14] = assay: Up-regulation of CEBPA gene expression in human hepatocellular carcinoma patient tumor xenografted in BALB/C mouse at 100 mg/kg, po administered every other day for 4 weeks by […]; assay type: functional, organism-based; set-up: dose 100 mg/kg
Summary of the method: as §2

Mus musculus [15] = assay: Up-regulation of IGFBP3 gene expression in human hepatocellular carcinoma patient tumor xenografted in BALB/C mouse at 100 mg/kg, po administered every other day for 4 weeks by […]; assay type: functional, organism-based; set-up: dose 100 mg/kg
Summary of the method: as §2

Mus musculus [16] = assay: Up-regulation of SPINT2 gene expression in human hepatocellular carcinoma patient tumor xenografted in BALB/C mouse at 100 mg/kg, po administered every other day for 4 weeks by […]; assay type: functional, organism-based; set-up: dose 100 mg/kg
Summary of the method: as §2

Mus musculus [17] = assay: Up-regulation of SOCS1 gene expression in human hepatocellular carcinoma patient tumor xenografted in BALB/C mouse at 100 mg/kg, po administered every other day for 4 weeks by […]; assay type: functional, organism-based; set-up: dose 100 mg/kg
Summary of the method: as §2

Mus musculus [18] = assay: Up-regulation of CDKN2B gene expression in human hepatocellular carcinoma patient tumor xenografted in BALB/C mouse at 100 mg/kg, po administered every other day for 4 weeks by […]; assay type: functional, organism-based; set-up: dose 100 mg/kg
Summary of the method: as §2

Mus musculus [19] = assay: Up-regulation of CCND2 gene expression in human hepatocellular carcinoma patient tumor xenografted in BALB/C mouse at 100 mg/kg, po administered every other day for 4 weeks by […]; assay type: functional, organism-based; set-up: dose 100 mg/kg
Summary of the method: as §2

SGC-7901 [20] = assay: Induction of cell cycle arrest in human SGC7901 cells assessed as accumulation at G1/G2 phase incubated for 24 hrs by flow cytometry; assay type: functional, cell-based
Summary of the method: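 SGC-7901 cells (1 × 10^5, about 50% confluent) treated 24 h with a concentration series; fixed in chilled 70% ethanol 1 h at 4 °C, stained 1 h at room temperature with propidium iodide (50 μg/mL) plus RNase A and 0.05% Triton X-100; analysed by flow cytometry.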

GI90 (HGC-27): 1 µM
GI90 (SGC-7901 [1]): 1.4 µM
GI90 (MGC-803): 2 µM
Compound: CN1C[C@H](C(=O)Nc2ccc(Cl)cc2)[C@@H](c2ccc(/C=C/C(=O)Nc3ccccc3N)cc2)C1 [listing 1 of 2 here]
Activity (Mus musculus [2]): < 10%
inhibition in vivo at 50 mg/kg (BEL-7404): > 60%
Activity (Mus musculus [3]): < 10%
Activity (SMMC-7721 [4]): 36.17%
Activity (SMMC-7721 [5]): 3.56%

bioavailability [6]: 89%
clearance [7]: 58 mL/min/kg
half-life [8]: 6.2 h
Cmax [9]: 450 ng/mL
Tmax [10]: 1 h
Compound: CN1C[C@@H](C(=O)Nc2ccc(Cl)cc2)[C@H](c2ccc(/C=C/C(=O)Nc3ccccc3N)cc2)C1

Activity [11]: 257%
Compound: CN1C[C@H](C(=O)Nc2ccc(Cl)cc2)[C@@H](c2ccc(/C=C/C(=O)Nc3ccccc3N)cc2)C1 [listing 2 of 2 here]
TGI (Homo sapiens): inactive
Activity (Mus musculus [12]): Active
Activity (Mus musculus [13]): Active
Activity (Mus musculus [14]): Active
Activity (Mus musculus [15]): Active
Activity (Mus musculus [16]): inactive
Activity (Mus musculus [17]): Active
Activity (Mus musculus [18]): Active
Activity (Mus musculus [19]): Active
Activity (SGC-7901 [20]): Dose-dependent effect

bioavailability [6]: 49%
clearance [7]: 23 mL/min/kg
half-life [8]: 3.4 h
Cmax [9]: 828 ng/mL
Tmax [10]: 2 h
Activity [11]: 130%
Compound: CN1C[C@H](C(=O)Nc2ccc(Cl)cc2)[C@@H](c2ccc(/C=C/C(=O)Nc3ccccc3N)cc2F)C1 (racemic)

Source: ChEMBL document CHEMBL2177000, “Pharmacokinetic optimization of class-selective histone deacetylase inhibitors and identification of associated candidate predictive biomarkers of hepatocellular carcinoma tumor response” (J Med Chem, 2012)
